Experimental data collected from several papers.
Lines come from different studies, so protocols differ.
Observed: cell growth or viability

SMILES	cell line	test	conditions	viability [%]
O=C(Nc1ccccc1)Nc1ccc(Oc2nnc(-c3ccc(Cl)cc3)c3ccccc23)cc1	HepG2	MTT	0.312 µM, 24 h	7.03
CC(C)(C)c1cnc(CSc2cnc(NC(=O)C3CCN(C(=O)CCCSc4cccc5c4C(=O)N(C4CCC(=O)NC4=O)C5=O)CC3)s2)o1 (stereo not drawn)	HH	CCK-8	1 µM	8.16
CC(=NNC(=O)c1ccccc1)c1ccc(Nc2nnc(-c3ccc(Cl)cc3)c3ccccc23)cc1	HepG2	MTT	0.312 µM, 24 h	99.6
CC(C)(C)c1cnc(CSc2cnc(NC(=O)C3CCN(CCCCCCCCSc4cccc5c4CN(C4CCC(=O)NC4=O)C5=O)CC3)s2)o1 (stereo not drawn)	HH	CCK-8	0.25 µM	0
CC(=NNC(=O)c1cccnc1)c1ccc(Nc2nnc(-c3ccc(Cl)cc3)c3ccccc23)cc1	HepG2	MTT	5 µM, 24 h	3.2
CC(=O)Nc1ccc(/C(C)=N/N=c2\sc(C(C)=O)nn2-c2ccc(C)cc2)cc1	HepG2	MTT	5 µM	86
CC(=NNC(=O)c1ccccc1Cl)c1ccc(Nc2nnc(-c3ccc(Cl)cc3)c3ccccc23)cc1	HepG2	MTT	0.625 µM, 24 h	28.3
CCOC(=O)c1nn(-c2cccc(Cl)c2)/c(=N/N=C(\C)c2ccc(NC(=O)c3ccccc3)cc2)s1	HepG2	MTT	2.5 µM	2.82
CC(C)(C)c1cnc(CSc2cnc(NC(=O)C3CCN(CCCCCSc4cccc5c4CN(C4CCC(=O)NC4=O)C5=O)CC3)s2)o1 (stereo not drawn)	HH	CCK-8	50 nM	97.6
CC(=O)c1nn(-c2ccc(C)cc2)/c(=N/N=C(\C)c2ccc(NC(=O)c3ccccc3)cc2)s1	HepG2	MTT	2.5 µM	6.81
CC(=NNC(=O)COc1ccc2c(C)c(Cc3ccccc3)c(=O)oc2c1C)c1ccc(Br)cc1	HepG2	MTT	0.2 µg/mL	62.9
CC(=O)c1nn(-c2ccccc2Cl)/c(=N/N=C(\C)c2ccc(NC(=O)c3ccccc3)cc2)s1	HepG2	MTT	0.312 µM	6.13
CC(C)(C)c1cnc(CSc2cnc(NC(=O)C3CCN(CCCCCCCCSc4cccc5c4C(=O)N(C4CCC(=O)NC4=O)C5=O)CC3)s2)o1 (stereo not drawn)	HH	CCK-8	50 nM	92.6
CCOC(=O)c1nn(-c2cccc(Cl)c2)/c(=N/N=C(\C)c2ccc(NC(=O)c3ccc(Cl)cc3)cc2)s1	HepG2	MTT	0.312 µM	3.13
O=C(C=Cc1ccccc1)Nc1ccc(Oc2nnc(-c3ccc(Cl)cc3)c3ccccc23)cc1	HepG2	MTT	0.625 µM, 24 h	78.5
